From the RNAGym collection of RNA variant scans (doi:10.1126/science.aae0568)
Fewer inactive variants are shown than the library holds.

B1: tRNA (parent)
chain: GUUCCGUUGGCGUAAUGGUAACGCGUCUCCCUCCUAAGGAGAAGACUGCGGGUUCGAGUCCCGUACGGAACG

Variants of: B1
Assay: yeast fitness relative to wild type (ratio to wild type); higher = fitter; tRNA-Arg(CCU), competitive growth, 37 C, YPD
Procedure, shortened: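 For this measurement, the tRNA-Arg(CCU) gene was varied by chemical synthesis at a 3% per-site mutation rate across 69 sites, and each variant was placed at the native genomic locus in Saccharomyces cerevisiae. The pooled strains went through a 24-hour competition in YPD at 37°C in six parallel replicates, with amplicons from start and end populations read by 100-nucleotide paired-end sequencing. Darwinian fitness relative to wild type followed from the change in each genotype's frequency. Genotypes needed ≥ 100 starting reads, and estimates < 0.5 were set to 0.5.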
For GUUCCGUUGGCGUAAUGGUAACGCGUCUCCCUCCUAAGGAGAAGACUACGGGUUCGAGUGCCGUACGGAACG, the yeast fitness was 0.583. In the case of GUUCCGUUGGCGUAAUGGUAACGCGUCUCCCUCCUAAGGAGAAGACCGCGGGUUCGAGGCCCGUACGGAACG, the yeast fitness is reported as 0.936. In the case of GUUCCGUUGGCGUAAUGGUAACGCGUCUCCCUCCUAAGGAGAAGACUACGGGUUCGGGUCUUGUACGGAACG, the yeast fitness is reported as ≤ 0.5. For GUUCCGUUGGCGUAAUGGUAACGCGUCUCCCUCCUAAGGAGAAGACCGCGGGUUCGAGUUCAGUACGGAACG, the yeast fitness was ≤ 0.5. For GUUCCGUUGGCGUAAUGGUAACGCGUCUCCCUCCUAAGGAGAAGACUACGGGUUCGAAGCCCGUACAGAACG, the yeast fitness was ≤ 0.5. GUUCCGUUGGCGUAAUGGUAACGCGUCUCCCUCCUAAGGAGAAGACUACGGGUCCGAGUCCCGUACGGCACG gave a yeast fitness of 0.686. With GUUCCGUUGGCGUAAUGGUAACGCGUCUCCCUCCUAAGGAGAAGACCGCGGGUUCGAGUCCCAUACGGAACG the yeast fitness was 0.949. In the case of GUUCCGUUGGCGUAAUGGUAACGCGUCUCCCUCCUAAGGAGAAGACCCCGGGUUCGAGUCCCGUCCGGAACG, the yeast fitness is reported as 0.619. GUUCCGUUGGCGUAAUGGUAACGCGUCUCCCUCCUAAGGAGAAGACCGCGGGUUCGAGUCGCGUACGGAACG showed a yeast fitness of 0.671. For GUUCCGUUGGCGUAAUGGUAACGCGUCUCCCUCCUAAGGAGAAGACUACGGGUUCGAGUCCCGUAUGGAACG, the yeast fitness was 0.97. GUUCCGUUGGCGUAAUGGUAACGCGUCUCCCUCCUAAGGAGAAGACGGCGGGUUCGAGUCCCGUACGGAACG showed a yeast fitness of 0.633. In the case of GUUCCGUUGGCGUAAUGGUAACGCGUCUCCCUCCUAAGGAGAAGACGGAGGGUUCGAGUCCCAUACGAAACG, the yeast fitness is reported as ≤ 0.5. GUUCCGUUGGCGUAAUGGUAACGCGUCUCCCUCCUAAGGAGAAGACCGGGGGUUCGAGUCCCGUACGGAACG showed a yeast fitness of 0.909. For GUUCCGUUGGCGUAAUGGUAACGCGUCUCCCUCCUAAGGAGAAGACGGCGGAUUCGAGUCACGUACCGAACG, the yeast fitness was ≤ 0.5. For GUUCCGUUGGCGUAAUGGUAACGCGUCUCCCUCCUAAGGAGAAGACCGCGAGUUCGAGUCCCGUACGGAACG, the yeast fitness was 0.906. GUUCCGUUGGCGUAAUGGUAACGCGUCUCCCUCCUAAGGAGAAGACGGCAGGUUAAAGUCCCGUACGGAACG showed a yeast fitness of 0.533. Work on GUUCCGUUGGCGUAAUGGUAACGCGUCUCCCUCCUAAGGAGAAGACUACGGGUUCGAGUCCCGUACGUCACG yielded a yeast fitness of 0.524. In the case of GUUCCGUUGGCGUAAUGGUAACGCGUCUCCCUCCUAAGGAGAAGACUACGGGUUUGGGUCCCGUACGCAACG, the yeast fitness is reported as ≤ 0.5. In the case of GUUCCGUUGGCGUAAUGGUAACGCGUCUCCCUCCUAAGGAGAAGACCGCGGGUUCGAGUCCCGUACGCAACG, the yeast fitness is reported as 0.742. GUUCCGUUGGCGUAAUGGUAACGCGUCUCCCUCCUAAGGAGAAGACCGCGGGUUCGAGUCCCGUACGUAACG showed a yeast fitness of 1.1. For GUUCCGUUGGCGUAAUGGUAACGCGUCUCCCUCCUAAGGAGAAGACUACGGGCUCGAGUAUCGUACGGAACG, the yeast fitness was ≤ 0.5. With GUUCCGUUGGCGUAAUGGUAACGCGUCUCCCUCCUAAGGAGAAGACUACGGGUUUGAGUCCCAUACGGAACG the yeast fitness was 0.706. GUUCCGUUGGCGUAAUGGUAACGCGUCUCCCUCCUAAGGAGAAGACUACGGGUUCCAGUCCCGUACGGAACG showed a yeast fitness of 0.618. For GUUCCGUUGGCGUAAUGGUAACGCGUCUCCCUCCUAAGGAGAAGACUACGGGUUCGAGUCCCGUGCGGAACG, the yeast fitness was 0.981. In the case of GUUCCGUUGGCGUAAUGGUAACGCGUCUCCCUCCUAAGGAGAAGACGGCGGGUUCGAGUACCGUACGGAACG, the yeast fitness is reported as ≤ 0.5. For GUUCCGUUGGCGUAAUGGUAACGCGUCUCCCUCCUAAGGAGAAGACCGCGGGUCCGAGUCCCGUACGGAACG, the yeast fitness was 0.843. For GUUCCGUUGGCGUAAUGGUAACGCGUCUCCCUCCUAAGGAGAAGACGGCGGGUUCGAGUUCCGUCCGGAACG, the yeast fitness was ≤ 0.5. GUUCCGUUGGCGUAAUGGUAACGCGUCUCCCUCCUAAGGAGAAGACUACGGGUUCCAGUCCCGUGCGGAACG gave a yeast fitness of 0.543. GUUCCGUUGGCGUAAUGGUAACGCGUCUCCCUCCUAAGGAGAAGACGGCGGGUUCGAGUCCGGUACGAAACG showed a yeast fitness of 0.525. Work on GUUCCGUUGGCGUAAUGGUAACGCGUCUCCCUCCUAAGGAGAAGACUAUGGGUUCGAGUCCCGUGCGGAACG yielded a yeast fitness of 0.743. For GUUCCGUUGGCGUAAUGGUAACGCGUCUCCCUCCUAAGGAGAAGACUACGGGUUCGAGUUCCGUACGGAUCG, the yeast fitness was 0.71. Work on GUUCCGUUGGCGUAAUGGUAACGCGUCUCCCUCCUAAGGAGAAGACUACAGGUACGAGUCCCGUACGGAACG yielded a yeast fitness of 0.597. In the case of GUUCCGUUGGCGUAAUGGUAACGCGUCUCCCUCCUAAGGAGAAGACGGCGGGUUCGAGUCCCGUCCGGAACG, the yeast fitness is reported as 0.672. GUUCCGUUGGCGUAAUGGUAACGCGUCUCCCUCCUAAGGAGAAGACUACGGGUUCGAGUCCUGUACGGAUCG showed a yeast fitness of 0.824. With GUUCCGUUGGCGUAAUGGUAACGCGUCUCCCUCCUAAGGAGAAGACUAAGGGUUCGAGUCCCGUACGGAACG the yeast fitness was 0.969. Variant GUUCCGUUGGCGUAAUGGUAACGCGUCUCCCUCCUAAGGAGAAGACUACGGGUUCGAGUCCCGUACAGAACG has a yeast fitness of 0.91. For GUUCCGUUGGCGUAAUGGUAACGCGUCUCCCUCCUAAGGAGAAGACUACGGGUUCGAGUCCCGUACCGAACG, the yeast fitness was 1.02.
